Assay results from ChEMBL document CHEMBL1123563, “New antifilarial agents. 1. Epoxy sulfonamides and ethynesulfonamides” (J Med Chem, 1987).
Activity calls are given as the source filed them.

What was measured:
[1] = Antifilarial activity against Molinema dessetae in vivo in Proechimys oris the natural host at a dose of 40 mg/kg subcutaneously once a day for 5 days. Value is expressed as number of infected P. oris.; type: functional; conditions: route subcutaneous
[2] = Effective concentration of compound necessary to kill 50% of infective larvae of Molinema dessetae after 7 days was determined in vitro; Value ranges from 100-500; type: functional
Summary of the method: (§1)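 Infective larvae from the intermediate host were decontaminated and held 20 per 1.5 mL in a biphasic medium: L929 feeder layer with RPMI and fetal calf serum (90:10), plus penicillin and streptomycin. Compound solutions at several concentrations were made in DMSO, and 10 μL of each was added. After 7 days, survival was corrected by control, in duplicate runs. EC ranges are given in μM.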

molinema dessetae [3] = assay: Effective concentration of compound necessary to kill 90% of infective larvae of Molinema dessetae after 7 days was determined in vitro; Value ranges from 100-500; type: functional; summary of the method: as §1
molinema dessetae [4] = assay: Antifilarial activity against Molinema dessetae in vivo against male adult worms at a dose of 40 mg/kg subcutaneously once a day for 5 days; Active; type: functional, organism-based; set-up: dose 40 mg/kg
molinema dessetae [5] = assay: Antifilarial activity against Molinema dessetae in vivo against female adult worms at a dose of 40 mg/kg subcutaneously once a day for 5 days; Active; type: functional, organism-based; set-up: dose 40 mg/kg
[6] = Effective concentration of compound necessary to kill 50% of infective larvae of Molinema dessetae after 7 days was determined in vitro; type: functional
[7] = Antifilarial activity against Molinema dessetae in vivo in Proechimys oris the natural host at a dose of 1000 mg/kg subcutaneously once a day for 5 days. Value is expressed as number of infected P. oris.; type: functional; conditions: route subcutaneous
molinema dessetae [8] = assay: Antifilarial activity against Molinema dessetae in vivo against male adult worms at a dose of 1000 mg/kg subcutaneously once a day for 5 days; Active; type: functional, organism-based; set-up: dose 1000 mg/kg
molinema dessetae [9] = assay: Antifilarial activity against Molinema dessetae in vivo against female adult worms at a dose of 1000 mg/kg subcutaneously once a day for 5 days; Active; type: functional, organism-based; set-up: dose 1000 mg/kg
molinema dessetae [10] = test system: molinema dessetae;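 note: in vitro assay on infective-stage larvae, EC90 being the concentration lethal to 90% of larvae after 7 days of exposure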
[11] = Effective concentration of compound necessary to kill 50% of infective larvae of Molinema dessetae after 7 days was determined in vitro; Value ranges from 20-100; type: functional; summary of the method: as §1
molinema dessetae [12] = assay: Antifilarial activity against Molinema dessetae in vivo against male adult worms at a dose of 200 mg/kg subcutaneously once a day for 5 days; Active; type: functional, organism-based; set-up: dose 200 mg/kg
Summary of the method: (§2)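 Proechimys oris of both sexes were each infected with 200 infective larvae dissected from Aedes aegypti mosquitoes. Microfilaremia was checked, and the rodents were treated 150–180 days post-infection. Compound was given subcutaneously as a 1% carboxymethylcellulose suspension once daily for 5 consecutive days. Microfilaremia was followed for 6 weeks, then adult male and female worms were counted at autopsy. A compound was scored active if no males and ≤1.6 females were found (p = 0.12).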

[13] = Antifilarial activity against Molinema dessetae in vivo in Proechimys oris the natural host at a dose of 200 mg/kg subcutaneously once a day for 5 days. Value is expressed as number of infected P. oris.; type: functional; conditions: route subcutaneous; summary of the method: as §2
[14] = Antifilarial activity against Molinema dessetae in vivo in Proechimys oris the natural host at a dose of 50 mg/kg subcutaneously once a day for 5 days. Value is expressed as number of infected P. oris.; type: functional; conditions: route subcutaneous; summary of the method: as §2
molinema dessetae [15] = assay: Antifilarial activity against Molinema dessetae in vivo against female adult worms at a dose of 200 mg/kg subcutaneously once a day for 5 days; Active; type: functional, organism-based; set-up: dose 200 mg/kg; summary of the method: as §2
molinema dessetae [16] = assay: Antifilarial activity against Molinema dessetae in vivo against male adult worms at a dose of 50 mg/kg subcutaneously once a day for 5 days; Inactive; type: functional, organism-based; set-up: dose 50 mg/kg; summary of the method: as §2

## Cc1ccc(C(=O)Nc2ccc(S(=O)(=O)O)c3cc(S(=O)(=O)O)cc(S(=O)(=O)O)c23)cc1NC(=O)c1cccc(NC(=O)Nc2cccc(C(=O)Nc3cc(C(=O)Nc4ccc(S(=O)(=O)O)c5cc(S(=O)(=O)O)cc(S(=O)(=O)O)c45)ccc3C)c2)c1 [SURAMIN]
[1]
  Activity: 2
[2]
  EC50: 500 µM
Molinema dessetae [3]
  EC90: 500 µM
Molinema dessetae [4]
  Activity: Active
Molinema dessetae [5]
  Activity: Active

## C[C@@H]1O[C@@H]1P(=O)([O-])[O-].[Na+].[Na+] [PHOSPHOMYCIN DISODIUM]
[6]
  EC50: > 500 µM
[7]
  Activity: 2
Molinema dessetae [8]
  Activity: Active
Molinema dessetae [9]
  Activity: Active
Molinema dessetae [10]
  EC90: > 500 µM

## CN(C)S(=O)(=O)[C@@H]1O[C@H]1c1ccccc1
[11]
  EC50: 100 µM
Molinema dessetae [12]
  Activity: Active
Molinema dessetae [3]
  EC90: 500 µM
[13]
  Activity: 2
[14]
  Activity: 2
Molinema dessetae [15]
  Activity: Active
Molinema dessetae [16]
  Activity: inactive
